Measurements of several laboratories.
Converted amounts (≈) assume the structure as drawn.

`N#Cc1ccc(-c2c(-c3ccccn3)nc3n2CCC3)cc1` gave an EC50 of 31.6 µM (Leishmania infantum; parasite growth; 5 days, intracellular, amastigote).
`COc1ccc(NC(=O)c2c(Nc3ccccc3)sc(C(=O)NN=Cc3ccc(Cl)cc3)c2NC(C)=O)cc1` has a viability of 101% (HCT-116; cell growth or viability, SRB; 1 nM, 48 h).
`O=C(O)CN1C(=O)/C(=C/c2ccc(-c3ccc(N(c4ccccc4)c4ccccc4)cc3)cc2)NC1=S` gave an MIC of 62.5 µg/mL (≈ 124 µM) (Streptococcus mutans; microbial growth, broth dilution; ATCC25175).
For `COc1ccc(C=NNC(=O)c2sc(Nc3ccccc3)c(C(=O)Nc3ccc(OC)cc3)c2NC(C)=O)cc1`, the viability was 86.1% (HCT-116; cell growth or viability, SRB; 10 nM, 48 h).
`O=C(O)CN1C(=O)/C(=C/c2c3ccccc3c(-c3ccc(N(c4ccccc4)c4ccccc4)cc3)c3ccccc23)SC1=S` gave an MIC of > 1000 µg/mL (Streptococcus mutans; microbial growth, broth dilution; ATCC25175).
`COc1ccc(NC(=O)c2c(Nc3ccccc3)sc(C#N)c2NC(=O)CNc2ccc([N+](=O)[O-])cc2)cc1` gave a viability of 92.4% (HCT-116; cell growth or viability, SRB; 10 nM, 48 h).
For `Cc1ccc2nc(-c3ccccn3)c(CN(CC(C)C)c3cccc(C(F)(F)F)c3)n2c1`, the EC50 was 3.16 µM (Leishmania infantum; parasite growth; intracellular, amastigote).
`COc1ccc(NC(=O)c2c(Nc3ccccc3)sc(C(=O)NN=Cc3ccc(Br)cc3)c2NC(C)=O)cc1` has a viability of 72.8% (HCT-116; cell growth or viability, SRB; 1 µM, 48 h).
`O=C1NC(=S)N/C1=C\c1ccc(-c2ccc(N(c3ccccc3)c3ccccc3)cc2)c2ccccc12` has an MBC of > 1000 µg/mL (Streptococcus mutans; microbial killing, broth dilution; ATCC25175).
`COc1ccc2occ(/C=C/c3cc(OC)c(OC)c(OC)c3)c(=O)c2c1` has a CC50 of 50 µM (HSC-2; cell growth or viability, MTT; 6.7 h).
The MBC of `O=C(O)CN1C(=O)/C(=C/c2ccc(-c3ccc(N(c4ccccc4)c4ccccc4)cc3)c3ccccc23)SC1=S` is reported as > 1000 µg/mL (Streptococcus mutans; microbial killing, broth dilution; ATCC25175).
The EC50 of `COc1ccc2nc(-c3cc(N(C)C)ccn3)c(N(C)c3ccc(F)cc3)n2c1` is reported as 1.58 µM (Leishmania infantum; parasite growth; intracellular, amastigote).
`COc1ccc(NC(=O)c2c(Nc3ccccc3)sc(C#N)c2NC(=O)CNc2ccc(OC)c(OC)c2)cc1` has a viability of 65.2% (HCT-116; cell growth or viability, SRB; 1 µM, 48 h).
For `COc1ccc2occ(/C=C/c3ccc(O)cc3)c(=O)c2c1`, the CC50 was 5.5 µM (HSC-2; cell growth or viability, MTT; 7 h).
With `CCCN(c1ccc(F)cc1)c1c(-c2ccccn2)nc2ccccn12` the EC50 was 1.58 µM (Leishmania infantum; parasite growth; 5 days, intracellular, amastigote).
The viability of `COc1ccc(NC(=O)c2c(Nc3ccccc3)sc(C#N)c2NC(=O)CNc2ccc(Cl)cc2)cc1` is reported as 33.5% (HCT-116; cell growth or viability, SRB; 100 µM, 48 h).
`CS(=O)(=O)c1ccc2nc(-c3ccccn3)c(Nc3ccc(F)cc3)n2c1` has an IC50 of 32.5 µM (Leishmania infantum; parasite growth; intracellular, amastigote).
`O=C(O)CN1C(=O)/C(=C/c2ccc(-c3ccc(N(c4ccccc4)c4ccccc4)cc3)cc2)SC1=S` gave an MIC of 1000 µg/mL (≈ 1910 µM) (Streptococcus mutans; microbial growth, broth dilution; ATCC25175).
For `COc1ccc(NC(=O)c2c(Nc3ccccc3)sc(C(=O)NN=Cc3ccc(C)cc3)c2NC(C)=O)cc1`, the viability was 80.5% (HCT-116; cell growth or viability, SRB; 0.1 µM, 48 h).
With `O=C1NC(=S)S/C1=C\c1ccc(-c2ccc(N(c3ccccc3)c3ccccc3)cc2)c2ccccc12` the MBC was > 1000 µg/mL (Streptococcus mutans; microbial killing, broth dilution; ATCC25175).
`CN(C)C(=O)c1ccc(-c2c(-c3ccccn3)nc3n2CCC3)cc1` gave an EC50 of 39.8 µM (Leishmania infantum; parasite growth; 5 days, intracellular, amastigote).
`COc1ccc(/C=C/c2coc3ccc(OC)cc3c2=O)cc1` gave a CC50 of 2.5 µM (HSC-2; cell growth or viability, MTT; 21 h).
For `COc1ccc(NC(=O)c2c(Nc3ccccc3)sc(C#N)c2NC(=O)CNc2ccc(C)cc2)cc1`, the viability was 60.3% (HCT-116; cell growth or viability, SRB; 100 µM, 48 h).
With `COc1cc(OC)cc(-c2c(-c3ccccn3)nc3n2CCC3)c1` the EC50 was 1.26 µM (Leishmania infantum; parasite growth; 5 days, intracellular, amastigote).
The ED50 of `NC(=O)N1c2ccccc2C=Cc2ccccc21` is reported as 6.5 mg/kg (MES seizures; rat; intraperitoneal).
For `COc1cccnc1-c1nc2ccccn2c1N(C)c1ccc(F)cc1`, the EC50 was 1.58 µM (Leishmania infantum; parasite growth; intracellular, amastigote).
`O=C1NC(=S)N/C1=C\c1ccc(-c2ccc(N(c3ccccc3)c3ccccc3)cc2)cc1` has an MBC of > 1000 µg/mL (Streptococcus pyogenes; microbial killing, broth dilution; ATCC19615).
